The record followed here is PMC10698511 (RSC Advances, 2023).

Series [1] concerns HeLa cells. As to the kind of experiment: Antiproliferative activity against HeLa cells. The format is cell-based. Particulars: Homo sapiens, 48 h, read-out: HeLa IC50. In outline: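 HeLa cells from ATCC in RPMI-1640 with 10% FBS and 1% penicillin-streptomycin at 37 °C, 5% CO2. Seeded at 10000 cells/well one day before treatment. Test compound added from DMSO solution and incubated for 48 h, then CCK-8 reagent added and absorbance read at 450 nm. IC50 is the mean of three independent determinations from triplicate samples.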

Series [2] in a line: Plasma protein binding, mouse. The format is in vitro ADME.
Series [3] can be described thus: Plasma protein binding, human. The format is in vitro ADME.
Series [4] concerns HeLa cells. As to the kind of experiment: Cell cycle assay in HeLa cells. The format is cell-based. Particulars: 48 h treatment. In outline: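 HeLa cells (1 × 10^6) grown in 6-well plates and treated with test compound at several concentrations for 48 h. Cells harvested, fixed in 70% ethanol, held at −20 °C for 12 h, then stained with Muse cell cycle reagent for 30 min at room temperature in the dark. Phase distribution read on a Muse cell analyzer. G2/M percentages compared by one-way ANOVA.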

The subject of series [5] is tubulin. As to the kind of experiment: Tubulin polymerization assay. The format is biochemical. The following applies: 0 to 8 μM, 1 h at 37 °C, absorbance 340 nm. In outline: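 Commercial tubulin polymerization kit used per the manufacturer's protocol. Test compound mixed with tubulin in the supplied general tubulin buffer. Polymerization followed by absorbance at 340 nm for 1 h at 37 °C. Curves compared by two-way ANOVA.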

Series [6] can be described thus: Microsomal stability in mouse liver microsomes. The format is in vitro ADME. Particulars: percentage remaining after 30 min, NADPH. For orientation: Liver microsomes are a subcellular fraction often used to study metabolism.
Series [7] in a line: Microsomal stability in human liver microsomes. The format is in vitro ADME. Particulars: percentage remaining after 30 min, NADPH.

A word on the IC50: it is the concentration that gives 50% inhibition. The fraction unbound is free concentration divided by total concentration. Low readings indicate little free substance, high ones much free substance. As to `O=C(Cc1ccc(-c2ccc(OCCN3CCOCC3)cc2)cn1)NCc1ccccc1` [Compound 8, Tirbanibulin, reference compound], the IC50 in series [1] worked out at 0.044 ± 0.011 µM. For the same compound, the figures for the fraction unbound in series [2] and in series [3] were 0.152 and 0.187, respectively. For the same compound, in series [4], the cell cycle effect entry was “G2/M phase arrest”. For the same compound, in series [5], the “effect on tubulin polymerization” value is “microtubule destabilizers”.

As for `Cc1ccc(CNC(=O)Cn2ccc(-c3ccc(OCCN4CCOCC4)cc3)cc2=O)cc1` [Compound 56], the half-inhibitory concentration (IC50) in series [1] amounted to 0.25 ± 0.06 µM. In addition, the “Microsomal stability (%) Mouse” value in series [6] came to 50.6 ± 1.2%. Further, the “Microsomal stability (%) Human” value in series [7] is listed as 20.2 ± 2.3%. Besides, the free fraction (fraction unbound) in series [2] was 0.04; in series [3], 0.171.

For `O=C(Cn1ccc(-c2ccc(OCCN3CCOCC3)cc2)cc1=O)NCc1ccc(F)cc1` [Compound 57], in series [1], the 50% inhibitory concentration (IC50) is 0.34 ± 0.11 µM.
